According to paper PMC7471432 (Acta Pharmacologica Sinica, 2020):
Read-outs that look alike come from different tables or passages of the source.

How the values were obtained:
[1] = system: cultured mouse hippocampal neurons; assay type: cell-based
Method in brief: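 Hippocampi from E18 C57BL/6 mouse embryos were digested with 3 mg/mL proteinase for 8 min at 32 °C, triturated, and plated on poly-D-lysine coverslips. Cells were switched to serum-free Neurobasal-A/B-27 after 6 h and recorded after 12 days. Whole-cell current-clamp used a KCl/EGTA pipette (pH 7.2) and perfused NaCl/HEPES bath (pH 7.4), at room temperature.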

NaV currents = test: NaV currents, whole-cell voltage-clamp, acutely isolated rat hippocampal neurons; assay type: cell-based
CaV currents = test: Total CaV currents, whole-cell voltage-clamp, rat hippocampal neurons; assay type: cell-based; conditions: read-out: IC50 on total CaV currents; holding −90 mV, test pulse 0 mV, n = 6
Method in brief: (§1)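 Rat hippocampal neurons were recorded in whole-cell voltage-clamp with a CsCl/TEA/5 mM MgATP internal (pH 7.2) and a bath containing 5 mM CaCl2 and 20 mM TEA-Cl (pH 7.4). Currents were evoked by steps from −90 mV to 0 mV at room temperature. Activation and inactivation curves were fitted with Boltzmann equations, and IC50 with a 3-parameter Hill equation.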

HVA calcium currents = test: High-voltage-activated; assay type: cell-based, rat; conditions: 10 µmol/L GM
Method in brief: as §1

LVA calcium currents = test: Low-voltage-activated; assay type: cell-based, rat; conditions: 10 µmol/L GM
Method in brief: as §1

[2] = system: delayed rectifier potassium current (IK); test: Delayed rectifier potassium current; assay type: cell-based, rat; conditions: read-out: IC50 on IK; n = 5
Method in brief: (§2)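 Rat hippocampal neurons were recorded in whole-cell voltage-clamp with a KCl/EGTA internal and a NaCl/KCl bath. Cells were held at −50 mV, prepulsed to −110 mV for 500 ms, then stepped from −110 to 40 mV. For IK, a 50 ms step to −50 mV removed IA, and amplitude was read at 300 ms. IA was read as peak. IC50 came from a 3-parameter Hill fit.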

[3] = system: transient outward potassium current (IA); test: Transient outward potassium current; assay type: cell-based, rat; conditions: read-out: IC50 on IA; n = 5
Method in brief: as §2

human Kir2.1 channels = target: T1, human Kir2.1 channels (Homo sapiens, UniProt P63252); test: Kir2.1 currents in HEK-293 cells stably expressing hKir2.1; assay type: cell-based
T1 sequence (P63252 1-427): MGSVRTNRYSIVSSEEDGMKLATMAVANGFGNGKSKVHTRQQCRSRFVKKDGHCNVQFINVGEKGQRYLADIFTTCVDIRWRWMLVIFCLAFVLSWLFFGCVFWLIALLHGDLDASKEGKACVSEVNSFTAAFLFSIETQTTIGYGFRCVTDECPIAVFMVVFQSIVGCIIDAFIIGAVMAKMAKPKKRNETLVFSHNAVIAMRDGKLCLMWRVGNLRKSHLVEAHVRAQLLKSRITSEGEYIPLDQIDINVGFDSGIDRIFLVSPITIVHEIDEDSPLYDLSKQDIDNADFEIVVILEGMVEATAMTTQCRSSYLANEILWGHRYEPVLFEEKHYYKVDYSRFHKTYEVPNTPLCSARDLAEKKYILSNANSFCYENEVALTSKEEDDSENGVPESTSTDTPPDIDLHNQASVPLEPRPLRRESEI
Method in brief: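 HEK-293 cells stably expressing human Kir2.1 were held at −70 mV and given a 500 ms test pulse to −140 mV. The internal was 140 mM KCl with EGTA (pH 7.2) and the bath was NaCl/KCl (pH 7.4), at room temperature. Inhibition ratios are means ± SEM, compared with paired t test against control.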

nACh receptors = test: Acetylcholine-evoked currents, cultured rat hippocampal neurons; assay type: cell-based; conditions: 30 μmol/L GM
Method in brief: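 Cultured rat hippocampal neurons were held at −60 mV in whole-cell mode, and acetylcholine-evoked currents were recorded at room temperature with and without test compound. Concentration–response data (IDrug/IControl) were fitted to a 3-parameter Hill equation to obtain IC50. Data are means ± SEM.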

GABA receptors = test: GABA-induced currents, rat hippocampal neurons; assay type: cell-based; conditions: n = 4
Method in brief: (§3)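 Whole-cell recordings were made at room temperature from rat hippocampal neurons held at −60 mV. Currents were activated by applying the corresponding ligand under continuous bath perfusion. Signals were filtered at 2 kHz and digitized at 10 kHz. Data are means ± SEM, tested by paired two-tailed t test against control.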

NMDA receptors = test: NMDA-induced currents, rat hippocampal neurons; assay type: cell-based; conditions: n = 4
Method in brief: as §3

AMPA receptors = test: AMPA-induced currents, rat hippocampal neurons; assay type: cell-based; conditions: n = 4
Method in brief: as §3

KA receptors = test: KA-induced currents, rat hippocampal neurons; assay type: cell-based; conditions: n = 4
Method in brief: as §3

[4] = system: MES-induced seizure model mice; test: MES-induced seizure assay; assay type: in vivo, mouse; conditions: oral
[5] = system: 6-Hz-induced seizure model mice; test: 6-Hz corneal kindling epilepsy test; assay type: in vivo, mouse; conditions: 100 mg/kg; GM oral 60 min prior to stimulation; 32 mA
[6] = system: isolated rat aorta strips; conditions: 10 µmol/L GM; cited from earlier work

Compound: Geissoschizine methyl ether [GM]
- resting membrane potential after GM perfusion [1]: did not change
- inhibition ratio of firing frequency ([1]; 1 μmol/L GM, n = 6): 45.3% ± 3.7%
- inhibition ratio of firing frequency ([1]; 3 μmol/L GM, n = 6): 49.6% ± 5.1%
- reduction of action potential amplitude ([1]; 3 μmol/L GM, n = 6): 9.5% ± 1.8%
- inhibition ratio of firing frequency ([1]; 10 μmol/L GM, n = 6): 82.3% ± 1.1%
- reduction of action potential amplitude ([1]; 10 μmol/L GM, n = 6): 20.9% ± 3.2%
- half-width of the action potential ([1]; 10 μmol/L GM, control 2.0 ± 0.2 ms, n = 6): 2.7 ± 0.4 ms
- inhibition ratio of firing frequency ([1]; 30 μmol/L GM, n = 6): 97.8% ± 0.5%
- reduction of action potential amplitude ([1]; 30 μmol/L GM, n = 6): 100.0%
- half-activation voltage of NaV currents (NaV currents; 10 µmol/L GM, control −45.1 ± 1.0 mV): −42.7 ± 0.8 mV
- V1/2 of steady-state inactivation of NaV currents (NaV currents; 10 µmol/L GM, control −54.4 ± 0.5 mV): −61.4 ± 0.6 mV
- IC50 (NaV currents; read-out: IC50 on NaV currents, holding −90 mV, test pulse −20 mV, n = 7): 10.2 µM
- IC50 (CaV currents): 13.3 µM
- change of activation curve of HVA currents (HVA calcium currents): did not exhibit a remarkable change
- reduction of HVA currents (HVA calcium currents; elicited at 0 mV, n = 7): 28.5% ± 10.9%
- shift in inactivation curve of HVA currents (HVA calcium currents; n = 9): No significant shift
- change of activation curve of LVA currents (LVA calcium currents): did not exhibit a remarkable change
- reduction of LVA currents (LVA calcium currents; elicited at 0 mV, n = 7): 48.4% ± 6.9%
- effect on LVA current inactivation (LVA calcium currents; n = 5): lack of an effect
- IC50 [2]: 1.6 µM
- IC50 [3]: 50 µM
- inhibition ratio of Kir2.1 currents (human Kir2.1 channels; 10 µmol/L GM, n = 5): 1.3% ± 2.2%
- inhibition ratio of Kir2.1 currents (human Kir2.1 channels; 30 µmol/L GM, n = 7): 3.8% ± 1.5%
- inhibition ratio of Kir2.1 currents (human Kir2.1 channels; 100 µmol/L GM, n = 10): 13.9% ± 2.2%
- inhibition of acetylcholine-evoked currents (nACh receptors): completely inhibited
- change of GABA receptor-mediated currents (GABA receptors; 30 µmol/L GM): No remarkable changes
- modulation of GABA receptor-mediated currents (GABA receptors; 100 µmol/L GM): very weak
- change of NMDA (glutamate) receptor-mediated currents (NMDA receptors; 30 µmol/L GM): No remarkable changes
- modulation of NMDA (glutamate) receptor-mediated currents (NMDA receptors; 100 µmol/L GM): very weak
- change of AMPA (glutamate) receptor-mediated currents (AMPA receptors; 30 µmol/L GM): No remarkable changes
- modulation of AMPA (glutamate) receptor-mediated currents (AMPA receptors; 100 µmol/L GM): very weak
- change of KA (glutamate) receptor-mediated currents (KA receptors; 30 µmol/L GM): No remarkable changes
- modulation of KA (glutamate) receptor-mediated currents (KA receptors; 100 µmol/L GM): very weak
- ED50 for protection against MES [4]: 78.9 (60.3–103.3) mg/kg
- Protection rate (%) [5]: 70%
- effect on Bay K8644- or Ca2+-induced contractions [6]: able to relax

Compound: CC[C@@H](C(N)=O)N1CCCC1=O [LEV, Levetiracetam, reference compound]
- Protection rate (%) [5]: 100%
